Active and inactive are the calls of the source. No cut-off for these calls is given here.
Key:
[1] = Plasma concentration in Beagle dog at 1 mg/kg, iv after 24 hrs; assay type: ADME, organism-based, Canis lupus familiaris; set-up: dose 1 mg/kg, route intravenous
Rattus norvegicus [2] = assay: Androgenic effect in rat ORX model assessed as reversal of testosterone propionate-induced prostate weight treated at 10 mg/kg, po; assay type: functional, organism-based; set-up: dose 10 mg/kg; settings: Prostate gland
[3] = AUC (0 to infinity) in Beagle […] at 10 mg/kg, po; assay type: ADME, organism-based, Canis lupus familiaris; set-up: time infinity, dose 10 mg/kg, route oral; settings: plasma
[4] = Plasma concentration in Beagle dog at 10 mg/kg, po after 6 hrs; assay type: ADME, organism-based, Canis lupus familiaris; set-up: dose 10 mg/kg, route oral
[5] = Clearance in Sprague-Dawley rat at 1 mg/kg, iv; assay type: ADME, organism-based; set-up: dose 1 mg/kg, route intravenous; settings: in vivo
Rattus norvegicus [6] = assay: Androgenic effect in castrated rat prostate assessed as reversal at 0.3 to 3 mg/kg/day sc using osmotic pump after 14 days; assay type: functional, Prostate gland; settings: route subcutaneous
Method in brief: (§1)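 Orchiectomized male rats received compound by subcutaneous osmotic pump for 14 days at 0.1-3 (mg/kg)/day. […] Levator ani and ventral prostate were weighed after 2 weeks and compared with sham-operated vehicle-treated controls, expressed as reversal of ORX-induced atrophy.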

Rattus norvegicus [7] = assay: Anabolic effect in castrated rat levator ani muscle assessed as reversal of ORX-induced atrophy at 1 mg/kg/day sc using osmotic pump after 14 days; assay type: functional; settings: route subcutaneous; method in brief: as §1
[8] = Binding affinity to androgen receptor LBD T877A mutant in hamster DDT cells by scintillation counting; assay type: cell-based, Cricetinae
[9] = Agonist activity at androgen receptor LBD T877A mutant in mouse NIH3T3 cells transiently transfected with beta-galactosidase reporter gene assessed as cellular transformation by R-SAT assay; assay type: functional, cell-based
Method in brief: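 AR expression vector transiently co-transfected (Polyfect) with β-galactosidase and coactivators SRC1, DRIP205 and GRIP1 into NIH-3T3 fibroblasts at 60-70% confluency. ONPG substrate added, absorbance read at 420 nm. EC50 from a hyperbolic fit. Mean ± SEM of three or more independent experiments.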

[10] = Volume of distribution at steady state in Beagle dog at 1 mg/kg, iv; assay type: ADME, organism-based, Canis lupus familiaris; set-up: dose 1 mg/kg, route intravenous; settings: in vivo, read-out: Vdss
[11] = Plasma concentration in Beagle dog at 10 mg/kg, po after 0.5 hrs; assay type: ADME, organism-based, Canis lupus familiaris; set-up: dose 10 mg/kg, route oral
[12] = Plasma concentration in Beagle dog at 10 mg/kg, po after 4 hrs; assay type: ADME, organism-based, Canis lupus familiaris; set-up: dose 10 mg/kg, route oral
[13] = Plasma concentration in Beagle dog at 10 mg/kg, po after 24 hrs; assay type: ADME, organism-based, Canis lupus familiaris; set-up: dose 10 mg/kg, route oral
[14] = Cmax in Beagle dog at 1 mg/kg, iv; assay type: ADME, organism-based, Canis lupus familiaris; set-up: dose 1 mg/kg, route intravenous; settings: in vivo
[15] = Cmax in Beagle dog at 10 mg/kg, po; assay type: ADME, organism-based, Canis lupus familiaris; set-up: dose 10 mg/kg, route oral; settings: in vivo
Androgen receptor = biological target: T1, Androgen receptor (Homo sapiens, UniProt P10275); assay: Agonist activity at androgen receptor in human MDA-KB2 cells transfected with MMTV linked luciferase assessed as transcriptional activation by luciferase reporter gene assay
T1 sequence (P10275 whole entry): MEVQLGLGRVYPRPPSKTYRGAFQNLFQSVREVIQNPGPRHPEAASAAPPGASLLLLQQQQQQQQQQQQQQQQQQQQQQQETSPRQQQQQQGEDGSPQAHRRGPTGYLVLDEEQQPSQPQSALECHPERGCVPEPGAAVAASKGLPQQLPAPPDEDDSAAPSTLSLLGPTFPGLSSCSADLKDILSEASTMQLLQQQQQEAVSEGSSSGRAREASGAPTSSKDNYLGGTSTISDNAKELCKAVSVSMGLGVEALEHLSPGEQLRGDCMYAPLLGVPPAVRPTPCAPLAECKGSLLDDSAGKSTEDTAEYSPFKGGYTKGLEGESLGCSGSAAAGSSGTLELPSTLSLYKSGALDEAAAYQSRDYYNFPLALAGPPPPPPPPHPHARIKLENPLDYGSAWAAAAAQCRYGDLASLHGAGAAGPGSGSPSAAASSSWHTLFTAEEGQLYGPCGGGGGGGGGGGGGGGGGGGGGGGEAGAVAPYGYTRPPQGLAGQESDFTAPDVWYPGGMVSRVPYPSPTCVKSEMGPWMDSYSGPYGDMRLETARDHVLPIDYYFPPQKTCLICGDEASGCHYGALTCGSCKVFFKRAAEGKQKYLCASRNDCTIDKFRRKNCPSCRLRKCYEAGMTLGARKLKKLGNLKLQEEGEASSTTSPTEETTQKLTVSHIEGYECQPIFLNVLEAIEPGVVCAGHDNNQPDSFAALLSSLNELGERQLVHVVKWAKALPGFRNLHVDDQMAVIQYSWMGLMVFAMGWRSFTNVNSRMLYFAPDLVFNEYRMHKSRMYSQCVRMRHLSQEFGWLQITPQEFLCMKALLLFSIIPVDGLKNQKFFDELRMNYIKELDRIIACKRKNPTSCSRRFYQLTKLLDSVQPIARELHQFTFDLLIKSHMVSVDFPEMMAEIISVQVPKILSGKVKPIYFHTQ

[16] = Oral bioavailability in Sprague-Dawley rat at 10 mg/kg, po; assay type: ADME, organism-based; settings: in vivo
[17] = Plasma concentration in Sprague-Dawley rat at 10 mg/kg, po after 10 mins; assay type: ADME, organism-based; set-up: dose 10 mg/kg, route oral
[18] = Plasma concentration in Beagle dog at 1 mg/kg, iv after 6 hrs; assay type: ADME, organism-based, Canis lupus familiaris; set-up: dose 1 mg/kg, route intravenous
Liver microsomes [19] = assay: Metabolic stability in human liver microsomes assessed as intrinsic clearance; assay type: ADME, Microsome
[20] = Plasma concentration in Beagle dog at 10 mg/kg, po after 0.25 hrs; assay type: ADME, organism-based, Canis lupus familiaris; set-up: dose 10 mg/kg, route oral
[21] = Plasma concentration in Sprague-Dawley rat at 1 mg/kg, iv after 1 min; assay type: ADME, organism-based; set-up: dose 1 mg/kg, route intravenous
[22] = Plasma concentration in Beagle dog at 1 mg/kg, iv after 8 hrs; assay type: ADME, organism-based, Canis lupus familiaris; set-up: dose 1 mg/kg, route intravenous
[23] = Plasma concentration in Sprague-Dawley rat at 10 mg/kg, po after 120 mins; assay type: ADME, organism-based; set-up: dose 10 mg/kg, route oral
[24] = Oral bioavailability in dog; assay type: ADME, organism-based, Canis lupus familiaris; settings: in vivo
[25] = AUC (8 hrs) in Sprague-Dawley rat at 1 mg/kg, iv; assay type: ADME, organism-based; set-up: time < 8 hr, dose 1 mg/kg, route intravenous; settings: plasma
[26] = Plasma concentration in Sprague-Dawley rat at 10 mg/kg, po after 360 mins; assay type: ADME, organism-based; set-up: dose 10 mg/kg, route oral
[27] = AUC (0 to infinity) in Beagle dog at 1 mg/kg, iv; assay type: ADME, organism-based, Canis lupus familiaris; set-up: dose 1 mg/kg, route intravenous, time infinity; settings: plasma
[28] = Plasma concentration in Beagle dog at 1 mg/kg, iv after 4 hrs; assay type: ADME, organism-based, Canis lupus familiaris; set-up: dose 1 mg/kg, route intravenous
[29] = Plasma concentration in Sprague-Dawley rat at 1 mg/kg, iv after 10 mins; assay type: ADME, organism-based; set-up: dose 1 mg/kg, route intravenous
[30] = AUC (8 hrs) in Sprague-Dawley rat at 10 mg/kg, po; assay type: ADME, organism-based; set-up: time < 8 hr, dose 10 mg/kg, route oral; settings: plasma
[31] = Plasma concentration in Beagle dog at 1 mg/kg, iv after 0.25 hrs; assay type: ADME, organism-based, Canis lupus familiaris; set-up: dose 1 mg/kg, route intravenous
[32] = Plasma concentration in Sprague-Dawley rat at 10 mg/kg, po after 30 mins; assay type: ADME, organism-based; set-up: dose 10 mg/kg, route oral
[33] = Plasma concentration in Sprague-Dawley rat at 1 mg/kg, iv after 120 mins; assay type: ADME, organism-based; set-up: dose 1 mg/kg, route intravenous
[34] = Clearance in Beagle dog at 1 mg/kg, iv; assay type: ADME, organism-based, Canis lupus familiaris; set-up: dose 1 mg/kg, route intravenous; settings: in vivo
[35] = Cmax in Sprague-Dawley rat at 1 mg/kg, iv; assay type: ADME, organism-based; set-up: dose 1 mg/kg, route intravenous; settings: in vivo
[36] = Plasma concentration in Sprague-Dawley rat at 10 mg/kg, po after 60 mins; assay type: ADME, organism-based; set-up: dose 10 mg/kg, route oral
Liver microsomes [37] = assay: Metabolic stability in rat liver microsomes assessed as intrinsic clearance; assay type: ADME, Microsome
[38] = Oral bioavailability in rat; assay type: ADME, organism-based; settings: in vivo
[39] = Plasma concentration in Beagle dog at 1 mg/kg, iv after 2 hrs; assay type: ADME, organism-based, Canis lupus familiaris; set-up: dose 1 mg/kg, route intravenous
[40] = Plasma concentration in Beagle dog at 1 mg/kg, iv after 1 hrs; assay type: ADME, organism-based, Canis lupus familiaris; set-up: dose 1 mg/kg, route intravenous

What does the source list for `Cc1c(N2[C@@H]3CC[C@H]2C[C@@](C)(O)C3)ccc(C#N)c1Cl`?
concentration at 24 h [1]: 0.3 ng/mL; Activity (Rattus norvegicus [2]): Active; AUC(0-inf) [3]: 2210 ng·h/mL; concentration at 6 h [4]: 104 ng/mL; clearance [5]: 24.4 mL/min/kg; Activity (Rattus norvegicus [6]): 21%; Activity (Rattus norvegicus [7]): 67%; pKi [8]: 5.5; EC50 [9]: 0.398 nM; Vd [10]: 6.1 L/kg; concentration at 0.5 h [11]: 592 ng/mL; concentration at 4 h [12]: 159 ng/mL; concentration at 24 h [13]: 3.2 ng/mL; Cmax [14]: 357 ng/mL; Cmax [15]: 835 ng/mL; EC50 (Androgen receptor): 0.251 nM; bioavailability [16]: 38%; concentration at 10 min [17]: 148 ng/mL; concentration at 6 h [18]: 9.5 ng/mL; CL (Liver microsomes [19]): 28 uL/ml.millig; concentration at 0.25 h [20]: 835 ng/mL; concentration at 1 min [21]: 824 ng/mL; concentration at 8 h [22]: 5.5 ng/mL; concentration at 2 h [23]: 238 ng/mL; bioavailability [24]: 56%; AUC at 8 h [25]: 631 ng·h/mL; concentration at 6 h [26]: 350 ng/mL; AUC(0-inf) [27]: 394 ng·h/mL; concentration at 4 h [28]: 18.5 ng/mL; concentration at 10 min [29]: 447 ng/mL; AUC at 8 h [30]: 2370 ng·h/mL; concentration at 0.25 h [31]: 231 ng/mL; concentration at 0.5 h [32]: 314 ng/mL; concentration at 2 h [33]: 74.3 ng/mL; clearance [34]: 42 mL/min/kg; Cmax [35]: 882 ng/mL; concentration at 1 h [36]: 263 ng/mL; CL (Liver microsomes [37]): 72 uL/ml.millig; bioavailability [38]: 38%; concentration at 2 h [39]: 49.5 ng/mL; concentration at 1 h [40]: 89.3 ng/mL

From ChEMBL document CHEMBL1156129, “Synthesis, structure-activity relationships, and characterization of novel nonsteroidal and selective androgen receptor modulators” (J Med Chem, 2009)
